Laboratory results from the array DNA melting data of Ke et al. (doi:10.1101/2024.01.08.574731).

Key:
[1] = melting temperature; fluorescence melt of hairpins on a sequencing array, two-state fit, raised by 9.35 °C to match UV melts; conditions: sodium 0.088 M
Procedure, shortened: (§1)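 Bootstrapped two-state fits yielded melting temperature and folding enthalpy for library hairpins. Cy3 fluorescence, with annealed Cy3 and quencher oligos, was imaged on a sequenced MiSeq flow cell in 50 mM Na-HEPES pH 8.0, 25 mM NaCl in 2.5 °C steps up to 60 °C, and normalised to pre-quench Cy3 and to control constructs. Four replicates were combined by inverse variance, and fitted temperatures were raised by 9.35 °C to match UV melts.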

[2] = folding enthalpy; higher = less favourable; fluorescence melt of hairpins on a sequencing array, two-state fit; conditions: sodium 0.088 M
Procedure, shortened: as §1

Sequence	Tm [1]	folding enthalpy [2]
GATCAGGACACTGATC ((((((....))))))	56.7 °C	-190 kJ/mol
GCGCTTGGAAACGAGTGC ((.((.(....).)).))	46.1 °C	-137 kJ/mol
GATCTTTGATAAGATC ((((((....))))))	42.6 °C	-107 kJ/mol
GGAGATTCGAAAGAATCC (((..(((....))))))	38.7 °C	-55.7 kJ/mol
CGCCCGGAAACGGTAGCG ((((((....)))..)))	50.9 °C	-127 kJ/mol
GGATTACCGAAAGGTTCC (((..(((....))))))	30.8 °C	-56.4 kJ/mol
GCGCGGCGAAAGCTCCGC (((..((....))..)))	58.3 °C	-85.1 kJ/mol
GCCATGCGAAAGCTAGGC (((..((....))..)))	62.2 °C	-114 kJ/mol
CGGACGGAAACGTCACCG ((((((....)))..)))	34.4 °C	-48.7 kJ/mol
GGACCCGAAAGGGGATCC ((((((....)))..)))	51.4 °C	-62.1 kJ/mol
GCCCCGCGAAAGCCTGGC (((..((....))..)))	39.5 °C	-71.2 kJ/mol
GGGATCGAAAGATGCCC ((((((....))).)))	50.3 °C	-196 kJ/mol
GGTGTGGGAAACTGCACC ((((..(....)..))))	47.7 °C	-110 kJ/mol
GGCCATCGAAAGATGCC (((.(((....))))))	54.9 °C	-82.7 kJ/mol
GGTCTGGGAAACCAGACC (((((((....)))))))	67.7 °C	-197 kJ/mol
GTATGCGAAAGCAGTTAC ((((((....)))..)))	28.2 °C	-42.2 kJ/mol
GATCGGGTGACCGATC ((((((....))))))	67 °C	-152 kJ/mol
GATCCTATGTAGGATC ((((((....))))))	54.5 °C	-146 kJ/mol
GCTTTGCGAAAGCAGTGC ((..(((....)))..))	38.4 °C	-57.7 kJ/mol

Sequence	Tm [1]	folding enthalpy [2]
GCGAGTGTTCGC ((((....))))	49 °C	-60.1 kJ/mol
GTATACACGAAAGTGTAC (((..(((....))))))	31.1 °C	-40.9 kJ/mol
GATCAGTCAACTGATC ((((((....))))))	50.9 °C	-157 kJ/mol
GCCCGGCGAAAGCGCGGC (((..((....))..)))	61.7 °C	-67.5 kJ/mol
GTATTACGAAAGTACTAC (((.(((....))).)))	32.7 °C	-83.1 kJ/mol
GATCATTATAATGATC ((((((....))))))	49.7 °C	-138 kJ/mol
GTTATGCGAAAGCAGAAC (((.(((....))).)))	55.9 °C	-132 kJ/mol
GCTGAAGCGAAAGCTAGC (((..(((....))))))	44.6 °C	-77.9 kJ/mol
GATCCCGAAAGGGGAATC ((((((....)))..)))	36.1 °C	-51.4 kJ/mol
GATCCGCACCCGGATC ((((((....))))))	55.4 °C	-162 kJ/mol
GCTCCGCGAAAGCTGGGC ((.(.((....)).).))	44.9 °C	-90 kJ/mol
GATTAACGAAAGTTTATC (((.(((....))).)))	34.9 °C	-95.5 kJ/mol
GGCTGCGAAAGCATGCC ((((((....))).)))	66.7 °C	-90.3 kJ/mol
GGTCTGGGAAACCAGGTC (..((((....))))..)	34.9 °C	-59.9 kJ/mol
GCCAGGCCGAAAGGCGGC (((..(((....))))))	64.9 °C	-77.2 kJ/mol
GCAGCCGAAAGGCCTGC ((((((....))).)))	61.3 °C	-107 kJ/mol
GATCAGGGGACTGATC ((((((....))))))	53.8 °C	-136 kJ/mol
GCCGACGAAAGTCTGGC ((((((....))).)))	58.2 °C	-145 kJ/mol
GGTAACCGAAAGGTACC (((.(((....))))))	51.1 °C	-81 kJ/mol
